Source: ChEMBL document CHEMBL1131002, “2beta-Substituted analogues of 4'-iodococaine: synthesis and dopamine transporter binding potencies” (J Med Chem, 1998)

biological target: T1, Monoamine transporters; Norepininephrine & dopamine (Rattus norvegicus) (UniProt P23977+Q9WTR4); assay: (§1) Selectivity for Norepinephrine and Dopamine Transporters was evaluated; assay type: protein assay

Point of comparison: `COC(=O)[C@@H]1C2CCC(C[C@@H]1OC(=O)c1ccc(I)cc1)N2C` (stereo not given in full), Selectivity 7.3. Against it:
- CC(C)OC(=O)[C@@H]1C2CCC(C[C@@H]1OC(=O)c1ccc(I)cc1O)N2C (stereo not given in full) — higher, 52.5
- COC(=O)[C@@H]1C2CCC(C[C@@H]1OC(=O)c1ccc(I)cc1O)N2C (stereo not given in full) — lower, 4.7
- COC(=O)[C@@H]1C2CCC(C[C@@H]1OC(=O)c1ccccc1O)N2C (stereo not given in full) — lower, 1.9

biological target: Norepinephrine transporter (Rattus norvegicus, UniProt Q9WTR4); assay: Inhibition of norepinephrine Transporter Affinity against rat whole brain using [3H]nisoxetine radioligand
Outline: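 Whole brain minus cerebellum membranes in 50 mM Tris-HCl pH 7.4 with 300 mM NaCl and 5 mM KCl. Displacement of 0.7 nM [3H]nisoxetine. Incubated 40 min at 25 °C, then filtered on BSA-soaked GF/B. 1 μM desipramine defined nonspecific binding.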

Chain of Norepinephrine transporter (Q9WTR4 whole entry): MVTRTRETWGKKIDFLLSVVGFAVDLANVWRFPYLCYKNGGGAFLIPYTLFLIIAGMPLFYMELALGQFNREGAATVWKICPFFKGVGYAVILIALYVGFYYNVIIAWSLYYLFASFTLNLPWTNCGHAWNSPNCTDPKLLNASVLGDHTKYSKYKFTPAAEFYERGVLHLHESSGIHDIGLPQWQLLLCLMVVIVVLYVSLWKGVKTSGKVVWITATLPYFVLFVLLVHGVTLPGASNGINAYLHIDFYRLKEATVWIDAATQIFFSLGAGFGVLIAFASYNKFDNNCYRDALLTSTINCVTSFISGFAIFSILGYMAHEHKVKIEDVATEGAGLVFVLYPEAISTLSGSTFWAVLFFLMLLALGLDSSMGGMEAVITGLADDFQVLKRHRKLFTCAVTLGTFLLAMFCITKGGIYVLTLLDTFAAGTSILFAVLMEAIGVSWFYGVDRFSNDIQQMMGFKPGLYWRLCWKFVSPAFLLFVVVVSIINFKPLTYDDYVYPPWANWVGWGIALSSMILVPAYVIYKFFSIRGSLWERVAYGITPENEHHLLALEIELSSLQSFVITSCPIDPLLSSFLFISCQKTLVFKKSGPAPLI

Point of comparison: `COC(=O)[C@@H]1C2CCC(C[C@@H]1OC(=O)c1ccc(I)cc1O)N2C` (stereo not given in full), IC50 1020 nM. Against it:
- COC(=O)[C@@H]1C2CCC(C[C@@H]1OC(=O)c1ccc(I)cc1)N2C (stereo not given in full) — 18-fold higher, 18500 nM
- CC(C)OC(=O)[C@@H]1C2CCC(C[C@@H]1OC(=O)c1ccc(I)cc1O)N2C (stereo not given in full) — 34-fold higher, 34800 nM
- COC(=O)[C@H]1[C@@H](c2ccc(F)cc2)C[C@H]2CC[C@H]1N2C — 4-fold lower, 258 nM
- COC(=O)[C@@H]1C2CCC(C[C@@H]1OC(=O)c1ccccc1O)N2C (stereo not given in full) — 21-fold lower, 48 nM

biological target: Sodium-dependent dopamine transporter (Rattus norvegicus, UniProt P23977); assay: Inhibition of dopamine Transporter Affinity against rat whole brain using [3H]WIN-35428 as radioligand; assay type: tissue-based
Sequence (P23977 whole entry): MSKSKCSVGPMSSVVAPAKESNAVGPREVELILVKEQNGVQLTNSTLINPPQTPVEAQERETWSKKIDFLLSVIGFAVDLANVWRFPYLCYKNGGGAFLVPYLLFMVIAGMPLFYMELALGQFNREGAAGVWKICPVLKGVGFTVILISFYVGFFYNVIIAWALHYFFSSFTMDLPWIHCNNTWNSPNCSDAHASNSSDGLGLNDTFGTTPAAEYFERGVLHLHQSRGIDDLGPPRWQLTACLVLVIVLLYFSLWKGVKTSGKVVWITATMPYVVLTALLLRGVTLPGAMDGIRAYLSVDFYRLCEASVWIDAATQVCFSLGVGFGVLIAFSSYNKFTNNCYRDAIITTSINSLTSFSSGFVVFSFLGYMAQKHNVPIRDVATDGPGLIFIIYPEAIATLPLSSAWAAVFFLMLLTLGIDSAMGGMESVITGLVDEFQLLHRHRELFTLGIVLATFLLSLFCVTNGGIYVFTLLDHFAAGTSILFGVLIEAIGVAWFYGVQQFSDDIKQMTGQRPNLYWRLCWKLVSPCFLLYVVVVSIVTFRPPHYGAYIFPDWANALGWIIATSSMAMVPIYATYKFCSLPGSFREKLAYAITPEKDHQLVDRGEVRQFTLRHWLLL

Point of comparison: `CN1C2CCC1[C@@H](CO)[C@@H](OC(=O)c1ccc(I)cc1)C2` (stereo not given in full), IC50 6210 nM. Against it:
- CC(C)OC(=O)[C@@H]1C2CCC(C[C@@H]1OC(=O)c1ccc(I)cc1O)N2C (stereo not given in full) — 9.4-fold lower, 663 nM
- COC(=O)[C@@H]1C2CCC(C[C@@H]1OC(=O)c1ccc(I)cc1O)N2C (stereo not given in full) — 29-fold lower, 215 nM
- CN1C2CCC1[C@@H](c1nc(-c3ccccc3)no1)[C@@H](OC(=O)c1ccc(I)cc1)C2 (stereo not given in full) — 1.8-fold lower, 3460 nM
- CC(=O)OC[C@@H]1C2CCC(C[C@@H]1OC(=O)c1ccc(I)cc1)N2C (stereo not given in full) — 2.1-fold lower, 3000 nM
- CN1C2CCC1[C@@H](C(=O)OCc1ccccc1)[C@@H](OC(=O)c1ccc(I)cc1)C2 (stereo not given in full) — within 1.5-fold, 4600 nM
- COC(=O)[C@@H]1C2CCC(C[C@@H]1OC(=O)c1ccccc1O)N2C (stereo not given in full) — 250-fold lower, 25 nM
- CN1C2CCC1[C@@H](C(=O)Oc1ccccc1)[C@@H](OC(=O)c1ccc(I)cc1)C2 (stereo not given in full) — 3.1-fold lower, 2020 nM
- CC[C@@H]1C2CCC(C[C@@H]1OC(=O)c1ccc(I)cc1)N2C (stereo not given in full) — 2.3-fold lower, 2690 nM
- CCOC(=O)[C@@H]1C2CCC(C[C@@H]1OC(=O)c1ccc(I)cc1)N2C (stereo not given in full) — 3.1-fold lower, 2030 nM
- CNC(=O)[C@@H]1C2CCC(C[C@@H]1OC(=O)c1ccc(I)cc1)N2C (stereo not given in full) — higher, > 100000 nM
- CC(C)OC(=O)[C@@H]1C2CCC(C[C@@H]1OC(=O)c1ccc(I)cc1)N2C (stereo not given in full) — 4.5-fold lower, 1380 nM
- C=C[C@@H]1C2CCC(C[C@@H]1OC(=O)c1ccc(I)cc1)N2C (stereo not given in full) — 2.9-fold lower, 2170 nM

biological target: T1, Monoamine transporters; Norepininephrine & dopamine (Rattus norvegicus); assay: as §1; assay type: protein assay
Target sequence in this assay (P23977 whole entry): as above
Target sequence in this assay (Q9WTR4 1-597): as the sequence (Q9WTR4 whole entry) above

Point of comparison: `COC(=O)[C@@H]1C2CCC(C[C@@H]1OC(=O)c1ccccc1O)N2C` (stereo not given in full), Selectivity 5.7. Against it:
- COC(=O)[C@@H]1C2CCC(C[C@@H]1OC(=O)c1ccc(I)cc1)N2C (stereo not given in full) — lower, 0.4
- CC(C)OC(=O)[C@@H]1C2CCC(C[C@@H]1OC(=O)c1ccc(I)cc1O)N2C (stereo not given in full) — higher, 6.8
- COC(=O)[C@@H]1C2CCC(C[C@@H]1OC(=O)c1ccc(I)cc1O)N2C (stereo not given in full) — lower, 0.9

biological target: Sodium-dependent serotonin transporter (Rattus norvegicus, UniProt P31652); assay: Inhibition of serotonin Transporter Affinity against rat whole brain using [3H]paroxetine as radioligand
Sequence (P31652 whole entry): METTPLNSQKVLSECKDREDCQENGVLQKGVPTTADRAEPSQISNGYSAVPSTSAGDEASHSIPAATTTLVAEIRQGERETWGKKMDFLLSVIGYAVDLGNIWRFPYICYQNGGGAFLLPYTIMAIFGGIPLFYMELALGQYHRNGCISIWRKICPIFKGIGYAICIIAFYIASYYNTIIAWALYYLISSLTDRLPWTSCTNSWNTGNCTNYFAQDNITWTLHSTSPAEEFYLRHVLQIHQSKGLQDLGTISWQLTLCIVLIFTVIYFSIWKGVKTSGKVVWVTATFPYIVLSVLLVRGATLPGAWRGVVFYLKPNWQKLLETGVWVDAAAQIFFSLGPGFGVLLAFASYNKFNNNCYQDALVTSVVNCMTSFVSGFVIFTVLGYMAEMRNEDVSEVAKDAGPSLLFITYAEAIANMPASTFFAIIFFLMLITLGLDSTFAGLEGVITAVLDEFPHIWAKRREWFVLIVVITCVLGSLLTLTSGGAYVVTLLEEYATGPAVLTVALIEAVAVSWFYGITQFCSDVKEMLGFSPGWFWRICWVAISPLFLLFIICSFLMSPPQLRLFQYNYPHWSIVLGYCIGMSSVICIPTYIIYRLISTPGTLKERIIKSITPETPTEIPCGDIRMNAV

Point of comparison: `CC(C)OC(=O)[C@@H]1C2CCC(C[C@@H]1OC(=O)c1ccc(I)cc1O)N2C` (stereo not given in full), IC50 4510 nM. Against it:
- COC(=O)[C@@H]1C2CCC(C[C@@H]1OC(=O)c1ccc(I)cc1)N2C (stereo not given in full) — 4.3-fold lower, 1050 nM
- COC(=O)[C@@H]1C2CCC(C[C@@H]1OC(=O)c1ccc(I)cc1O)N2C (stereo not given in full) — 23-fold lower, 195 nM
- COC(=O)[C@@H]1C2CCC(C[C@@H]1OC(=O)c1ccccc1O)N2C (stereo not given in full) — 32-fold lower, 143 nM
